Source: ChEMBL document CHEMBL3227923, “Conformational analysis of podophyllotoxin and its congeners. Structure--activity relationship in microtubule assembly” (J Med Chem, 1979)

Organism: Gallus gallus
Experiment: Inhibition of chicken brain microtubule polymerization after 30 mins
Summary of the method: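 Chicken brain microtubule assembly in vitro at 37 °C and neutral pH over a 30-min incubation. ID50 is the drug concentration giving 50% inhibition of assembly, averaged from triplicate experiments (standard deviation <15%).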

| Structure (SMILES) | ID50 |
| --- | --- |
| COc1cc([C@@H]2c3cc4c(cc3[C@H](O)[C@H]3COC(=O)[C@@H]23)OCO4)cc(OC)c1OC | 30 µM |
| COc1cc([C@@H]2c3cc4c(cc3[C@@H](O)[C@H]3COC(=O)[C@H]23)OCO4)cc(OC)c1OC | 5 µM |
| COc1cc([C@@H]2c3cc4c(cc3C[C@H]3CS(=O)(=O)C[C@@H]32)OCO4)cc(OC)c1OC | > 100 µM |
| COc1cc([C@@H]2c3cc4c(cc3C[C@H]3CCC[C@@H]32)OCO4)cc(OC)c1OC | 5 µM |
| COc1cc([C@@H]2c3cc4c(cc3C[C@H]3CSC[C@@H]32)OCO4)cc(OC)c1OC | 10 µM |
| COc1cc([C@@H]2c3cc4c(cc3[C@H](O)[C@H]3COC[C@H]23)OCO4)cc(OC)c1OC | 1 µM |
| COc1cc([C@@H]2c3cc4c(cc3[C@H](O)[C@H]3CSC[C@H]23)OCO4)cc(OC)c1OC | 10 µM |
| COc1cc([C@@H]2c3cc4c(cc3[C@H](O)[C@H]3CS(=O)(=O)C[C@H]23)OCO4)cc(OC)c1OC | > 100 µM |
| COc1cc([C@@H]2c3cc4c(cc3C[C@H]3COC(=O)[C@@H]32)OCO4)cc(OC)c1OC | 0.5 µM |
| COc1cc([C@@H]2c3cc4c(cc3[C@H](O)[C@H]3COC(=O)[C@H]23)OCO4)cc(OC)c1OC | 0.6 µM |
| COc1cc([C@@H]2c3cc4c(cc3C[C@H]3COC[C@@H]32)OCO4)cc(OC)c1OC | 0.8 µM |
